A short description of test [1]: Anticancer activity against human BRCA1-deficient MDA-MB-436 cells after 96 hrs by MTT assay. Format: functional. As to conditions: MDA-MB-436, 96 h. An outline of the steps:
(§1)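 Human breast cancer lines: MCF-7 (wild type) and MDA-MB-436 (naturally carrying BRCA1 mutations, BRCA1-deficient). Cytotoxicity reported as CC50 in μM.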
(In general: Formazan colour is commonly taken as a measure of viable cells.)

Test [2] has as its target Poly [ADP-ribose] polymerase 1 (Homo sapiens, UniProt P09874). As to the kind of experiment: Inhibition of PARP1 (unknown origin).
A further test deals with MCF7. The test can be described thus: Anticancer activity against human MCF7 cells after 96 hrs by MTT assay. Format: functional. Conditions: MCF7, 96 h. An outline of the steps: as §1

In general, CC50 refers to the concentration at which the toxic effect on the cells reaches its halfway point. Low readings indicate greater toxicity to the cells, high ones lower toxicity to the cells. The term IC50 denotes the midpoint of a concentration-inhibition curve. The low end stands for higher potency, the high end for lower potency.

The structures appear in SMILES notation.

Poly [ADP-ribose] polymerase 1, sequence (P09874 whole entry): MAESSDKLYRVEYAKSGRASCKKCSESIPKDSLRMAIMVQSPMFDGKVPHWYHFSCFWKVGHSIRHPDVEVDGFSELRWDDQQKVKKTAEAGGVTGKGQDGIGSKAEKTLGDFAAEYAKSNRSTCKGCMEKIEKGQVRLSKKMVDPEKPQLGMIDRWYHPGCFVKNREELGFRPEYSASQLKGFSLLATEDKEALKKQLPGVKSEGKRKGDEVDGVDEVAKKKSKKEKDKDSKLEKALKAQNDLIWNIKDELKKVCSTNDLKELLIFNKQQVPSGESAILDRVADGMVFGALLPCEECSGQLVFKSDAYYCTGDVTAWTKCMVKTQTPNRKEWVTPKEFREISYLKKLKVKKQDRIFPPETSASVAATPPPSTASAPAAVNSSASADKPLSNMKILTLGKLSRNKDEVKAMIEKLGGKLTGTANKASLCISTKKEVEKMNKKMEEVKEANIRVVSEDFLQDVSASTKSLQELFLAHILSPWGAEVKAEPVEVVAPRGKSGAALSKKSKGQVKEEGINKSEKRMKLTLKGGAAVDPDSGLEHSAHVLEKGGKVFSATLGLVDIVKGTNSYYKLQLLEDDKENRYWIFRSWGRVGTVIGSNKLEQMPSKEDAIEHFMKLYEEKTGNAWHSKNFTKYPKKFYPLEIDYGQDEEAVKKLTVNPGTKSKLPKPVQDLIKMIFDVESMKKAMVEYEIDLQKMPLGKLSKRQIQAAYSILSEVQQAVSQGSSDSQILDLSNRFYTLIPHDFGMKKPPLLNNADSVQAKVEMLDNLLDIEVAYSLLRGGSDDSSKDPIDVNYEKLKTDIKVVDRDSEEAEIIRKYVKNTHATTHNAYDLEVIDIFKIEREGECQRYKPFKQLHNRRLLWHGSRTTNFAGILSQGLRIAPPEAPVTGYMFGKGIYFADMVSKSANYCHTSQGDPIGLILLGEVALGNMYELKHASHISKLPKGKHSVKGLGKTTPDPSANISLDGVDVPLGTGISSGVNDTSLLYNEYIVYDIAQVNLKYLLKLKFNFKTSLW

Consider `CNCc1ccc(-c2[nH]c3cccc4c3c2C(=O)NNC4=O)cc1`, for which the CC50 in test [1] was found to be 11.3 µM; with MCF7, 83.1 µM. Also, in test [2], the IC50 is 2.7 µM.

In the test on MCF7, `CCCNCc1ccc(-c2[nH]c3cccc4c3c2C(=O)NNC4=O)cc1` had a CC50 of 101 µM.

Consider `CC(C)NCc1ccc(-c2[nH]c3cccc4c3c2C(=O)NNC4=O)cc1`, for which the figures for the CC50 (in test [1]; in the test with MCF7) were 55.7 µM and 40.7 µM, respectively. Half-maximal inhibition in test [2] (IC50) was put at 11.3 µM.

For `CCCCNCc1ccc(-c2[nH]c3cccc4c3c2C(=O)NNC4=O)cc1`, the CC50 in test [1] amounted to 18.9 µM; with MCF7, 18 µM. This compound also returned an IC50 in test [2] of 0.25 µM.

For `CNCc1ccc(-c2[nH]c3cc(F)cc4c3c2C(=O)NNC4=O)cc1`, the CC50 in test [1] was found to be 56.2 µM; with MCF7, 65.3 µM. Further, the IC50 in test [2] amounted to 0.00664 µM.

In the case of `CCCNCc1ccc(-c2[nH]c3cc(F)cc4c3c2C(=O)NNC4=O)cc1`, the figures for the CC50 (in test [1]; in the test with MCF7) were 5.45 µM and 25.9 µM, respectively. In test [2], this compound had an IC50 of 0.0035 µM.

For the compound `CCCCNCc1ccc(-c2[nH]c3cc(F)cc4c3c2C(=O)NNC4=O)cc1`, the CC50 in test [1] worked out at 114 µM. Further, 0.00242 µM corresponded to half-maximal inhibition in test [2] (IC50).

The compound `CNCc1ccc(-c2cc3c4c(c[nH]c4c2)C(=O)NNC3=O)cc1` gave a CC50 in the test with MCF7 of 1240 µM.

As for `CCCNCc1ccc(-c2cc3c4c(c[nH]c4c2)C(=O)NNC3=O)cc1`, the CC50 in test [1] was determined as 112 µM; in the test on MCF7, 5560 µM. For the same compound, it took 0.138 µM to reach half-maximal inhibition in test [2] (IC50).

As for `CC(C)NCc1ccc(-c2cc3c4c(c[nH]c4c2)C(=O)NNC3=O)cc1`, the CC50 in test [1] was found to be 105 µM; with MCF7 it was 1920 µM. The compound further came in with an IC50 in test [2] of 0.465 µM.

`CCCCNCc1ccc(-c2cc3c4c(c[nH]c4c2)C(=O)NNC3=O)cc1`: the values for the 50% cytotoxic concentration (CC50) (in test [1]; in the test with MCF7) were 68.8 µM and 237 µM, respectively. In test [2], this compound came in with an IC50 of 0.0354 µM.

`CNCc1ccc(-c2[nH]c3cc(F)cc4c3c2CCNC4=O)cc1` [RUCAPARIB]: the CC50 in test [1] came to 3 µM; with MCF7, 19.5 µM.
